Paper PMC3178738 (Bioconjugate chemistry, 2011)
“Also recorded” adds a separate entry of the source.

What was measured:
[1] = Stability of the aluminum chelates in PBS; format: physicochemical; details: chemical stability, pH 7.4, 37 °C
In short: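 Al–OH and Al–F chelates of the test chelator, made by reacting it with AlCl3 or AlF3, were incubated in PBS, pH 7.4, at 37 °C. Aluminum loss (demetalation) was followed by RP-HPLC at 3 h, 12 h and 24 h.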

[2] = animal studies, cited from earlier work

AlF(NODA-MPAA) [compound 3]
time stable in PBS [1]: over 24 h | loss of aluminum (demetalation) ([1]; 24 h, RP-HPLC): no detectable loss of aluminum; also recorded: no signs of demetalation

AlOH(NODA-MPAA) [compound 2]
demetalation ([1]; 3 h, RP-HPLC): 23% | demetalation ([1]; 12 h, RP-HPLC): 61%

NODA-MPAA-D-Lys(HSG)-D-Tyr-D-Lys(HSG)-NH2 [IMP485]
presence in the bone ([2]; kit formulated IMP485, supporting in vivo stability): negligible | clearance from the body ([2]; kit formulated IMP485): rapid clearance from the body via the kidneys
